Legend:
[1] = biological target: T1, GABA-A receptor; alpha-1/beta-2/gamma-2 (Homo sapiens) (UniProt P14867+P47870+P18507); assay: Modulatory activity against human GABA-A receptor alpha-1-beta-2-gamma-2 subunits expressed in Xenopus laevis Oocytes at 100 uM; assay type: cell-based
Outline: (§1)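 Xenopus stage V–VI oocytes, defolliculated with collagenase, nuclear-injected with α1, β2, γ2 cDNAs and cultured at 19 °C. Two-electrode voltage clamp at -70 mV began about 24 h later, under MBS perfusion at room temperature. Drug applied for 20 s; value is percent change of the current evoked by GABA EC20 (2-10 μM). Means from 6–14 oocytes ± SEM.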

[2] = biological target: T1, GABA-A receptor; alpha-1/beta-2/gamma-2 (Homo sapiens); assay: Modulatory activity against human GABA-A receptor alpha-1-beta-2-gamma-2 subunits expressed in Xenopus laevis Oocytes at 50 uM; assay type: cell-based; outline: as §1
Translocator protein [3] = biological target: T2, Translocator protein (Rattus norvegicus, UniProt P16257); assay: Displacement of [3H]-PK 11195 from peripheral-type benzodiazepine receptor of rat cerebral cortex membranes; assay type: cell membranes, Membrane
[4] = biological target: T1, GABA-A receptor; alpha-1/beta-2/gamma-2 (Homo sapiens); assay: Modulatory activity against human GABA-A receptor alpha-1-beta-2-gamma-2 subunits expressed in Xenopus laevis Oocytes at 10 uM; assay type: cell-based; outline: as §1
[5] = biological target: GABA-A receptor; anion channel; assay: Affinity benzodiazepine receptor as ability to displace [3H]flunitrazepam from binding to membrane preparations from rat cerebral cortex.; assay type: tissue-based
Outline: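 Rat cerebral cortex homogenised in ice-cold 50 mM Tris-HCl pH 7.4, centrifuged twice at 20000g and resuspended; 0.4-0.5 mg protein incubated with 0.5 nM [3H]flunitrazepam for 60 min at 0 °C. Filtration, then scintillation counting. Nonspecific binding defined with 5 μM diazepam. pIC50 from means of 3 experiments run in duplicate.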

Translocator protein [6] = biological target: T2, Translocator protein; assay: Displacement of [3H]-PK 11195 from peripheral-type benzodiazepine receptor of rat ovary membranes; assay type: cell membranes, Female gonad, Membrane

T2 sequence (P16257 whole entry, looked up): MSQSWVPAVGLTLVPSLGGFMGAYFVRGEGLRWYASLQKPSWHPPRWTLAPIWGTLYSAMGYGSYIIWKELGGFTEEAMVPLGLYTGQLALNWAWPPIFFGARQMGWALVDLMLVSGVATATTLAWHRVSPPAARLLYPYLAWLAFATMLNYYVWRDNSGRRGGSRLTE

Structure (SMILES) | Activity [1] | Activity [2] | IC50 (Translocator protein [3]) | Activity [4] | pIC50 [5] | IC50 (Translocator protein [6])
CCCN(CCC)C(=O)Cc1c(-c2ccccc2)nc2ccc(C(=O)OC)cn12 | 11.6 | 11.4 | 16.6 nM | 17.1 | 4.92 | 26.9 nM
CCCN(CCC)C(=O)Cc1c(-c2ccccc2)nc2c(C)cccn12 | – | – | 20 nM | – | 4.85 | 41.7 nM
CCCN(CCC)C(=O)Cc1c(-c2ccc(Cl)cc2)nc2c(NC)cccn12 | – | – | 3.72 nM | – | 4 | 7.94 nM
CCCCCCN(CCCCCC)C(=O)Cc1c(-c2ccc(Cl)cc2)nc2ccccn12 | – | – | 182 nM | – | 3.83 | 178 nM
CCCN(CCC)C(=O)Cc1c(-c2ccccc2)nc2ccccn12 | – | – | 100 nM | – | 6.28 | 95.5 nM
CCCCN(CCCC)C(=O)Cc1c(-c2ccc(Cl)cc2)nc2ccccn12 | < 23.9 | < 35 | 5.89 nM | < 23.2 | 7.04 | 10.5 nM
CCC(C)N(C)C(=O)c1cc2ccccc2c(-c2ccccc2Cl)n1 (configuration not stated) [PK-11195] | 91 | 4.3 | – | -16 | 4.67 | –
CCN(CC)C(=O)Cc1c(-c2ccccc2)nc2ccccn12 | – | – | 437 nM | – | 5.68 | 525 nM
CCCN(CCC)C(=O)Cc1c(-c2ccccc2)nc2c(OC)cccn12 | – | – | 46.8 nM | – | 5.27 | 49 nM
CCCN(CCC)C(=O)Cc1c(-c2ccccc2)nc2c(C)cc(Br)cn12 | – | – | 1.62 nM | – | 4.27 | 2.63 nM
CCCN(CCC)C(=O)Cc1c(-c2ccccc2)nc2c(NC(C)=O)cccn12 | – | – | 257 nM | – | 4.96 | 447 nM
CCCN(CCC)C(=O)Cc1c(-c2ccc(Cl)cc2)nc2c(Cl)cc(C(F)(F)F)cn12 | – | – | 1.82 nM | – | 5 | 2.82 nM
CCCN(CCC)C(=O)Cc1c(-c2ccc(Cl)cc2)nc2c(Cl)cc(Cl)cn12 [ALPDEM] | – | – | 1 nM | – | 2.4 | 2.63 nM
CCCN(CCC)C(=O)Cc1c(-c2ccc(Cl)cc2)nc2c(OC)cccn12 | – | – | 16.6 nM | – | 4.19 | 20.9 nM
CCCN(CCC)C(=O)Cc1c(-c2ccc(Cl)cc2)nc2c([N+](=O)[O-])cccn12 | – | – | 5.75 nM | – | 5 | 8.71 nM
CCCCNC(=O)Cc1c(-c2ccccc2)nc2c(Cl)cc(Cl)cn12 | – | – | 295 nM | – | 4 | 389 nM

Structure (SMILES) | Activity [1] | Activity [2] | IC50 (Translocator protein [3]) | Activity [4] | pIC50 [5] | IC50 (Translocator protein [6])
CCCN(CCC)C(=O)Cc1c(-c2ccc(Cl)cc2)nc2c(Br)cc(Br)cn12 | – | – | 0.794 nM | – | 5 | 1.58 nM
CCCN(CCC)C(=O)Cc1c(-c2ccccc2)nc2ccc([N+](=O)[O-])cn12 | – | – | 7.59 nM | – | 5.47 | 7.76 nM
CCCN(CCC)C(=O)Cc1c(-c2ccccc2)nc2ccc(C(N)=O)cn12 | – | – | 457 nM | – | 5.58 | 302 nM
CCCCCCN(CCCCCC)C(=O)Cc1c(-c2ccccc2)nc2ccccn12 | – | – | 19.1 nM | – | 3.93 | 13.2 nM
CCCN(CCC)C(=O)Cc1c(-c2ccc(Cl)cc2)nc2c(C)cccn12 | < -44.3 | < -38.7 | 1.41 nM | -9.6 | 2.4 | 2.82 nM
CCCN(CCC)C(=O)Cc1c(-c2ccccc2)nc2c(N)cccn12 | – | – | 4.27 nM | – | 5.27 | 5.75 nM
CCCN(CCC)C(=O)Cc1c(-c2ccc(Cl)cc2)nc2c(N)cccn12 | – | – | 6.31 nM | – | 5.07 | 4.57 nM
CCCN(CCC)C(=O)Cc1c(-c2ccc(Cl)cc2)nc2c(NC(C)=O)cccn12 | – | – | 10 nM | – | 4.09 | 33.1 nM
CCCN(CCC)C(=O)Cc1c(-c2ccccc2)nc2c([N+](=O)[O-])cccn12 | – | – | 85.1 nM | – | 4.8 | 120 nM
CCCNC(=O)Cc1c(-c2ccc(Cl)cc2)nc2ccccn12 | – | – | 589 nM | – | 6.93 | 1620 nM
CCCN(CCC)C(=O)Cc1c(-c2ccc(Cl)cc2)nc2c(Cl)cccn12 | -15.2 | -6.1 | 4.27 nM | 4.5 | 2.4 | 7.41 nM
CCCN(CCC)C(=O)Cc1c(-c2ccccc2)nc2c(Cl)cccn12 | – | – | 22.9 nM | – | 4.59 | 15.8 nM
CCCN(CCC)C(=O)Cc1c(-c2ccc(Cl)cc2)nc2ccccn12 | – | – | 10 nM | – | 7.19 | 33.1 nM
CCCN(CCC)C(=O)Cc1c(-c2ccccc2)nc2c(Cl)cc(Cl)cn12 | – | – | 3.02 nM | – | 2.4 | 4.27 nM
CCCNC(=O)Cc1c(-c2ccccc2)nc2ccccn12 | – | – | 2000 nM | – | 6.09 | 2000 nM
CCCCN(CCCC)C(=O)Cc1c(-c2ccccc2)nc2ccccn12 | < 58.2 | < 44.6 | 17 nM | 17.4 | 6.3 | 22.9 nM

Source: ChEMBL document CHEMBL1132659, “Novel 2-phenylimidazo[1,2-a]pyridine derivatives as potent and selective ligands for peripheral benzodiazepine receptors: synthesis, binding affinity, and in vivo studies” (J Med Chem, 1999)
